Here are results for 22 compounds from ChEMBL document CHEMBL1135934, “Structure-activity relationships of methoctramine-related polyamines as muscular nicotinic receptor noncompetitive antagonists. 2. Role of polymethylene chain lengths separating amine functions and of substituents on the terminal nitrogen atoms” (J Med Chem, 2002).

For test [1], the target named is Acetylcholine receptor (Torpedo californica) (UniProt P02710+P02712+P02718+P02714). To be noted: Tetronarce californica; Electric organ.
For test [2], the target named is Muscarinic acetylcholine receptor M3 (Cavia porcellus) (UniProt Q8VH26). Kind of test: Antagonist affinity at muscarinic acetylcholine receptor (mAChR) of guinea pig longitudinal ileum (M3). Type of test: functional, tissue-based. An outline of the steps:
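Guinea pig ileum (either sex, 200-400 g) in a 15 mL organ bath of physiological salt solution, gassed 5% CO2/95% O2, pH 7.4. Arecaidine propargyl ester curves (0.01-0.5 µM) were run at 30 min intervals, with the first discarded and the second taken as control. A repeat curve followed 60 min antagonist. pK came from graphical EC50 dose ratios by the Furchgott equation.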

Test [3] can be described thus: Antagonism of carbachol action on nAChR of isolated frog rectus abdominus. Type of test: functional, tissue-based, Rectus abdominis muscle.
In test [4] the test system is Muscarinic acetylcholine receptor M2 (Cavia porcellus). Kind of test: Antagonist affinity at muscarinic acetylcholine receptor (mAChR) of guinea pig left atrium (M2). To be noted: Cardiac atrium.

Sequence of Muscarinic acetylcholine receptor M3 (Cavia porcellus) (Q8VH26 1-587): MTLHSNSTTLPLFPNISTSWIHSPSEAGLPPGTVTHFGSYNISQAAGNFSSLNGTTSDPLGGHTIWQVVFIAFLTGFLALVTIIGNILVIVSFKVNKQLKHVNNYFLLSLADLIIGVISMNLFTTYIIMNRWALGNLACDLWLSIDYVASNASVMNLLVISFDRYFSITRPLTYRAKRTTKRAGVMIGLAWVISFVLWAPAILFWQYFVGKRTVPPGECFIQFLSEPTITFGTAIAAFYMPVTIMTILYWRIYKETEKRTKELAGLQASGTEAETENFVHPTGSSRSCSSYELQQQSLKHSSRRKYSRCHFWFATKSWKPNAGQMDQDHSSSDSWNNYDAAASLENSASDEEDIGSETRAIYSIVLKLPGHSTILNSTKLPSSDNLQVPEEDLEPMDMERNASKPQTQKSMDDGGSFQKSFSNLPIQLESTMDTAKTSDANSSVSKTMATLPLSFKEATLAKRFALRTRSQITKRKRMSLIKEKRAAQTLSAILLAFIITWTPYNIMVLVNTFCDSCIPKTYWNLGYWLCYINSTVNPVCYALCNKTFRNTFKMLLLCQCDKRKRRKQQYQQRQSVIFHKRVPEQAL

By pKB is commonly meant −log10 of the KB, conventionally taken in molar units. As to `CCCC(=O)NC(Cc1ccc(O)cc1)C(=O)NCCCNCCCCNCCCN` (stereo unspecified), the pKapp in test [1] was 3.94. In addition, the pKB in test [2] was < 5. In test [3], the “Log IC50” value is listed as -4.62.

Compound `COc1ccccc1CNCCCCCCNCCCCCCCCNCCCCCCNCc1ccccc1OC` [METHOCTRAMINE] registered a pKapp in test [1] of 6.21. The compound further yielded a pKB in test [2] of 6.14. Moreover, the “Log IC50” value in test [3] is -5.93.

`COc1ccccc1CNCCCCCCNCCCCCCCCCCCCNCCCCCCNCc1ccccc1OC`: the pKB in test [4] turned out to be 7.35; in test [2], 5.98. In test [1], this compound yielded a pKapp of 5.66. Besides, the “Log IC50” value in test [3] is given as -7.02.

As for `COc1ccccc1CCNCCCCCCNCCCCCCCCNCCCCCCNCCc1ccccc1OC`, the pKB in test [4] stood at 6.64; in test [2] it was 5.32. In addition, in test [3], the “Log IC50” value is -5.36.

For `CCCC(=O)N[C@H](Cc1ccc(O)cc1)C(=O)NCCCNCCCCCCNCCCCCCCCCCCCNCCCCCCN`, the pKapp in test [1] was determined as 5.28. The “Log IC50” value in test [3] is recorded as -6.3.

As for `COc1ccccc1CN(C)CCCCCCN(C)CCCCCCCCN(C)CCCCCCN(C)Cc1ccccc1OC`, the pKB in test [4] was 6.79; in test [2], < 5. Also, the “Log IC50” value in test [3] is -5.88.

Turning to `COc1ccccc1CNCCCNCCCCCCNCCCCCCCCCCCCNCCCCCCNCCCNCc1ccccc1OC`, the results for the pKB in test [4] and in test [2] were 6.5 and < 5, respectively. In test [1], this compound yielded a pKapp of 7.04. The “Log IC50” value in test [3] is given as -6.66.

In the case of `COc1ccc2cc(C(=O)NCCCNCCCCCCNCCCCCCCCNCCCCCCNCc3ccccc3OC)c(=O)oc2c1`, the pKapp in test [1] was 6.41. The same compound displayed a pKB in test [2] of 6.19. Further, the “Log IC50” value in test [3] is -6.21.

For the compound `COc1ccccc1CNCCCCCCNCc1ccc(-c2ccc(-c3ccc(CNCCCCCCNCc4ccccc4OC)cc3)cc2)cc1`, the pKB in test [4] and in test [2] was < 5 in each case. The pKapp in test [1] is 6.35. In addition, in test [3], the “Log IC50” value is recorded as -6.3.

Consider `COc1ccccc1CNCCCCCCNCCCCCCNCCCCCCNCCCCCCNCc1ccccc1OC`, for which the pKB in test [4] amounted to 6.98; in test [2], 5.3. Moreover, in test [3], the “Log IC50” value is reported as -6.68.

Compound `CCCC(=O)N[C@H](Cc1ccc(O)cc1)C(=O)NCCCNCCCCCCNCCCCCCCCCCCCNCCCCCCNCc1ccccc1OC` showed a pKapp in test [1] of 5.89. Besides, the “Log IC50” value in test [3] is -6.27.

Regarding `[N-]=[N+]=Nc1ccc(C(=O)NCCCNCCCCCCNCCCCCCCCNCCCCCCN)c(O)c1`, the figures for the pKB in test [4] and in test [2] were 7.01 and 7.35, respectively. In test [1], this compound returned a pKapp of 5.46. The “Log IC50” value in test [3] is -6.39.

For the compound `c1ccc(C(CNCCCCCCNCCCCCCCCNCCCCCCNCC(c2ccccc2)c2ccccc2)c2ccccc2)cc1`, the pKB came out at 5.98 in test [4] and 5.4 in test [2]. In test [3], the “Log IC50” value is -6.31.

As for `COc1ccc2cc(C(=O)NCCCNCCCCCCNCCCCCCCCNCCCCCCNCc3cc(I)ccc3OC)c(=O)oc2c1`, the pKapp in test [1] is 6.8. Besides, the pKB in test [2] was 5.68. For the same compound, the “Log IC50” value in test [3] is -7.11.

For `[N-]=[N+]=Nc1ccc(C(=O)NCCCNCCCCCCNCCCCCCCCCCCCNCCCCCCNCCCNC(=O)c2ccc(N=[N+]=[N-])cc2O)c(O)c1`, the pKapp in test [1] is 5.72. The “Log IC50” value in test [3] is recorded as -6.17.

For `[N-]=[N+]=Nc1ccc(C(=O)NCCCNCCCCCCNCCCCCCCCNCCCCCCNCCCNC(=O)c2ccc(N=[N+]=[N-])cc2O)c(O)c1`, the pKapp in test [1] was determined as 5.86. The “Log IC50” value in test [3] was -5.8.

Consider `COc1ccccc1CNCCCNCCCCCCNCCCCCCCCNCCCCCCNCCCNCc1ccccc1OC`, for which the pKB in test [4] and in test [2] was < 6 throughout. In test [1], this compound displayed a pKapp of 6.66. Besides, in test [3], the “Log IC50” value is given as -6.44.

`CCCC(=O)N[C@H](Cc1ccc(O)cc1)C(=O)NCCCNCCCCCCNCCCCCCNCCCCCCNCc1ccccc1OC`: the figures for the pKB in test [4] and in test [2] were 5.87 and 5.08, respectively. In test [1], the pKapp was found to be 6.12. In addition, in test [3], the “Log IC50” value was -5.48.

In the case of `COc1ccccc1CNCc1ccc(CNCCCCCCCCCCCCNCc2ccc(CNCc3ccccc3OC)cc2)cc1`, the pKB in test [4] and in test [2] was < 5 each time. Moreover, the pKapp in test [1] came to 6.19. In addition, the “Log IC50” value in test [3] was -6.43.

Take `COc1ccccc1CNCCCCCCOCCCCCCCCOCCCCCCNCc1ccccc1OC`: the pKB in test [4] and in test [2] was < 5 throughout. The “Log IC50” value in test [3] was -5.14.

In the case of `COc1ccccc1CNCCCNCCCCCCNCCCCCCNCCCCCCNCCCNCc1ccccc1OC`, the figures for the pKB in test [4] and in test [2] were 6.15 and < 5, respectively. Further, the pKapp in test [1] is 6.4. In test [3], the “Log IC50” value is -6.42.

Consider `CCCC(=O)N[C@H](Cc1ccc(O)cc1)C(=O)NCCCNCCCCCCNCCCCCCNCCCCCCN`, for which the negative-log KB (pKB) in test [4] was < 5; in test [2], 5.16. The compound also had a pKapp in test [1] of 4.63. In test [3], the “Log IC50” value was -5.62.
